# Assay results taken from the array DNA melting data of Ke et al. (doi:10.1101/2024.01.08.574731).
# Legend:
# [1] = folding enthalpy; higher = less favourable; fluorescence melt of hairpins on a sequencing array, two-state fit; settings: sodium 0.088 M
# How it was run: (§1)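 Folding enthalpy and melting temperature were estimated with bootstrapped two-state fits and combined across four replicates by inverse-variance weighting, with fitted temperatures raised by 9.35 °C to match UV melts. The data were Cy3 fluorescence of library hairpins, with annealed Cy3 and quencher oligos, on a sequenced MiSeq flow cell in 50 mM Na-HEPES pH 8.0, 25 mM NaCl, imaged in 2.5 °C steps up to 60 °C and normalised to pre-quench Cy3 and control constructs.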
# [2] = melting temperature; fluorescence melt of hairpins on a sequencing array, two-state fit, raised by 9.35 °C to match UV melts; settings: sodium 0.088 M
# How it was run: as §1
Sequence,folding enthalpy [1] [kcal/mol],Tm [2] [°C]
GTACCAGGAAACCAGTAC ((((..(....)..)))),-11.4,24.9
GCGCTACGAAAGTAACGC (((.(((....))).))),-41.1,56.5
GGACCACGAAAGTGCTCC (((.(((....))).))),-25.9,41.5
GCAAAGGGAAACCCTTGC ((((.((....)).)))),-29.5,46
GTGACTGGAAACGGTCAC (((((.(....).))))),-49.6,53.2
GATCTAAAATTAGATC ((((((....)))))),-29.9,35.7
GAATTCCGAAAGGATTTC (((.(((....))).))),-29.7,40.7
GATCCGAGGACGGATC ((((((....)))))),-33.9,56.5
GCATGAACGAAAGTTTGC (((..(((....)))))),-20.5,33.9
GATCCGAAACCGGATC ((((((....)))))),-38,53.4
GATCTGGACGCAGATC ((((((....)))))),-47,51.3
GCGTTAAGACGC ((((....)))),-22.4,54
GGCCATGGAAACGTGGTC (.(((.(....).))).),-33.2,45.2
GATCATACACATGATC ((((((....)))))),-36,47.2
GCGATTAATCGC ((((....)))),-29.4,56.1
GCAGACCCGAAAGGGTGC (((..(((....)))))),-14.2,50.3
GATCTTGCTTAAGATC ((((((....)))))),-38,44
GATCCCTACAGGGATC ((((((....)))))),-36.2,65.6
GATCGTGGAAACATGATC ((((.((....)).)))),-43.8,47.5
GAGGCGCGAAAGCGCTC (((.(((....)))))),-7.37,46.6
GCCCTCGAAAGAGGAGGC ((((((....)))..))),-17,51.9
GTCAACGAAAGTTACGAC ((((((....)))..))),-16.4,34.5
GCCGGCGAAAGCCATGGC ((((((....)))..))),-19.9,56.1
GCCATGGAAACATGGC ((((((....)))))),-34,67.7

Sequence,folding enthalpy [1] [kcal/mol],Tm [2] [°C]
GCTGCCGAAAGGCTGAGC ((((((....)))..))),-16.2,50.1
GATCGATTTTCGATC ((((((...)))))),-35.2,54.4
GCCGACGAAAGTCTTGGC ((((((....)))..))),-23.2,48.1
GTTACGACGAAAGTCAAC (((..(((....)))))),-12.3,25.5
GAAACTGGAAACAGCTTC (((.(((....))).))),-31.1,32.5
GACACCGAAAGGTGGGTC ((((((....)))..))),-11.2,65.5
CGTGATCGGAAACGAACG (((..(((....)))))),-8.71,28.6
GCCTAACGAAAGTTCGGC (((.(((....))).))),-34.8,52.4
GTATTACGAAAGTAGTAC (((.(((....))).))),-28.4,41.3
GATCGGATAACCGATC ((((((....)))))),-35.1,56.2
GATCTGGGAAACCAGGTC ((.((((....)))).)),-25,48.4
GTTTCCGAAAGGACGAAC ((((((....)))..))),-9.15,21.9
GATCTGCAGGCAGATC ((((((....)))))),-32.7,60.2
GTCGGCGGAAACGCTGGC (.(.(((....))).).),-21.2,50.5
GAATCGAAAGATTC (((((....))))),-27.4,50.9
GCGAGACGTCGC ((((....)))),-8.79,52.9
GCTAAGCGAAAGCTAGGC ((..(((....)))..)),-17.6,47.4
GATCTTGTGCAAGATC ((((((....)))))),-47,46.4
GATCTACGAATAGATC ((((((....)))))),-24,36.4
GTTCCGGGAAACCGGAAC (((((((....))))))),-30.1,68.7
GGGCTACGAAAGTATCCC (((.(((....))).))),-29.9,48.4
GTTGGTGGAAACATCGAC ((.(.((....)).).)),-21.1,35.1
GTAGACGAAAGTCAGTAC ((((((....)))..))),-9.2,28.6
